Experimental data published in ChEMBL document CHEMBL1121798, “Puromycin analogues. Effect of aryl-substituted puromycin analogues on the ribosomal peptidyltransferase reaction” (J Med Chem, 1981).
Active and inactive are the calls of the source. No cut-off for these calls is given here.

Columns and labels:
Escherichia coli [1] = assay: Vmax in the peptidyltransferase reaction; format: functional
Procedure, shortened: (§1)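 E. coli ribosomes (washed, 2.78 A260 units) loaded with Ac[14C]Phe-tRNA (21 pmol) in 100 mM Tris-Cl pH 7.5, 100 mM NH4Cl, 15 mM Mg(OAc)2, 0.65 mM DTT, 1.2 mM GTP, FWR, poly(U), 28 °C for 8 min. Analogue then added as acceptor. Radiolabelled product counted and blank-corrected. Duplicates at five substrate concentrations. Km/Vmax from double-reciprocal plots by Wilkinson analysis.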

Escherichia coli [2] = assay: Compound was evaluated for the substrate activity in the peptidyltransferase reaction of Escherichia coli ribosomes.
Escherichia coli [3] = assay: Michaelis constant (Km) in the peptidyltransferase reaction; format: functional; procedure, shortened: as §1
Escherichia coli [4] = assay: Michaelis constant (Km) in the peptidyltransferase reaction; Inactive; format: functional; procedure, shortened: as §1

Row | Compound | Vmax (Escherichia coli [1]) [pmol/min] | Substrate efficiency (Escherichia coli [2]) [%] | Km (Escherichia coli [3]) [µM] | Km (Escherichia coli [4])
1 | CN(C)c1ncnc2c1ncn2C1OC(CO)C(NC(=O)C(N)Cc2ccc(N)cc2)C1O (stereo unspecified) | 0.79 | 89 | 120 | –
2 | CC(=O)Nc1ccc(CC(N)C(=O)NC2C(CO)OC(n3cnc4c(N(C)C)ncnc43)C2O)cc1 (stereo unspecified) | 0.45 | 23.7 | 256 | –
3 | CN(C)c1ncnc2c1ncn2C1OC(CO)C(NC(=O)C(N)Cc2ccc(NC(=O)CBr)cc2)C1O (stereo unspecified) | – | – | – | inactive
4 | CN(C)c1ncnc2c1ncn2C1OC(CO)C(NC(=O)C(N)Cc2ccc([N+](=O)[O-])cc2)C1O (stereo unspecified) | 0.39 | 20.7 | 255 | –
5 | CCCC(=O)Nc1ccc(CC(N)C(=O)NC2C(CO)OC(n3cnc4c(N(C)C)ncnc43)C2O)cc1 (stereo unspecified) | 0.53 | 19.5 | 367 | –
6 | COc1ccc(C[C@H](N)C(=O)N[C@H]2[C@@H](O)[C@H](n3cnc4c(N(C)C)ncnc43)O[C@@H]2CO)cc1 | 0.99 | 100 | 134 | –
